Drawing on ChEMBL document CHEMBL1138073, “Arylamide derivatives as allosteric inhibitors of the integrin alpha2beta1/type I collagen interaction” (Bioorg Med Chem Lett, 2006), this text covers IC50 and Activity for 15 molecules.

Test [1] can be described thus: Inhibition of collagen binding to integrin alpha-2-beta-1 by ELISA. On the set-up: species or system Homo sapiens. An outline of the steps: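 Collagen type I (soluble) immobilized on 96-well plate; recombinant GST-tagged α2 I-domain added with increasing concentrations of inhibitor. Bound I-domain detected with peroxidase-conjugated anti-GST antibody, colorimetric read at 405 nm; IC50 derived from concentration series.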

The nature of test [2]: Inhibition of collagen binding to integrin alpha-2-beta-1 in intact platelets. On the set-up: species or system Homo sapiens. In short, it runs like this:
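Gel-filtered human platelets allowed to adhere to type I collagen immobilized on 96-well plates in presence of inhibitor; inhibition scored by number of bound platelets.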

The next test has as its system Platelet. The test can be described thus: Inhibition of collagen-induced platelet aggregation at 5 uM. To be noted: Homo sapiens. Type of test: functional, cell-based.

Activity calls are given as the source filed them. No cut-off for these calls is given here.

In the case of `CC(C)(C)c1cc(NC(=O)c2cccc(C(=O)Nc3cc(C(C)(C)C)cc(NC(=O)[C@H](N)Cc4ccc5ccccc5c4)c3SCCN)c2)c(SCCN)c(NC(=O)[C@H](N)Cc2ccc3ccccc3c2)c1`, the IC50 is above 20 µM in test [1] and 14.4 µM in test [2].

For `CC(C)(C)c1cc(NC(=O)CN)c(SCCN)c(NC(=O)c2cccc(C(=O)Nc3cc(C(C)(C)C)cc(NC(=O)CN)c3SCCN)c2)c1`, the IC50 was above 50 µM in test [1] and above 100 µM in test [2].

With `NCCSc1c(N)cccc1NC(=O)c1cccc(C(=O)Nc2cccc(NC(=O)[C@H](N)Cc3cccnc3)c2SCCN)c1`, the values for the IC50 in test [1] and in test [2] were above 50 µM and above 100 µM, respectively.

In the case of `CC(C)(C)c1cc(NC(=O)c2cccc(C(=O)Nc3cc(C(C)(C)C)cc(NC(=O)[C@@H](N)CCCN=C(N)N)c3SCCN)c2)c(SCCN)c(NC(=O)[C@@H](N)CCCN=C(N)N)c1`, the IC50 in test [1] was above 50 µM; in test [2], above 100 µM.

Consider `CC(C)(C)c1cc(NC(=O)c2cccc(C(=O)Nc3cc(C(C)(C)C)cc(NC(=O)[C@@H](N)Cc4ccc5ccccc5c4)c3SCCN)c2)c(SCCN)c(NC(=O)[C@@H](N)Cc2ccc3ccccc3c2)c1`, for which the IC50 in test [1] stood at 4.8 µM; in test [2], 3.4 µM. Further, the result with Platelet was Active.

In the case of `NCCOc1cc(C(=O)Nc2cccc(NC(=O)[C@H](N)Cc3ccccc3)c2SCCN)cc(C(=O)Nc2cccc(NC(=O)[C@H](N)Cc3ccccc3)c2SCCN)c1`, the IC50 was above 50 µM in test [1] and 43.2 µM in test [2].

Turning to `NCCSc1c(NC(=O)c2cccc(C(=O)Nc3cccc(NC(=O)[C@H](N)Cc4ccc5ccccc5c4)c3SCCN)c2)cccc1NC(=O)[C@H](N)Cc1ccc2ccccc2c1`, the IC50 in test [1] turned out to be 19.7 µM; in test [2] it was 16.9 µM.

For the molecule `CC(C)(C)c1cc(NC(=O)c2cccc(C(=O)Nc3cc(C(C)(C)C)cc(NC(=O)[C@H](N)Cc4c[nH]c5ccccc45)c3SCCN)c2)c(SCCN)c(NC(=O)[C@H](N)Cc2c[nH]c3ccccc23)c1`, the IC50 in test [1] is above 20 µM; in test [2] it was 17.3 µM.

`C[C@@H](N)C(=O)Nc1cc(C(C)(C)C)cc(NC(=O)c2cccc(C(=O)Nc3cc(C(C)(C)C)cc(NC(=O)[C@@H](C)N)c3SCCN)c2)c1SCCN`: the IC50 in test [1] is above 50 µM; in test [2], above 100 µM.

For `NCCSc1c(NC(=O)c2cccc(C(=O)Nc3cccc(NC(=O)[C@@H](N)Cc4ccc5ccccc5c4)c3SCCN)c2)cccc1NC(=O)[C@@H](N)Cc1ccc2ccccc2c1`, the values for the IC50 in test [1] and in test [2] were 6.23 µM and 10.1 µM, respectively.

For `NCCSc1c(N)cccc1NC(=O)c1cccc(C(=O)Nc2cccc(NC(=O)[C@@H](N)Cc3ccc4ccccc4c3)c2SCCN)c1`, the results for the IC50 in test [1] and in test [2] were above 50 µM and 85.3 µM, respectively.

Take `NCCSc1c(N)cccc1NC(=O)c1cccc(C(=O)Nc2cccc(NC(=O)[C@H](N)Cc3ccc4ccccc4c3)c2SCCN)c1`: the 50% inhibitory concentration (IC50) in test [1] was above 50 µM; in test [2], 64.6 µM.

On to `CC(C)(C)c1cc(NC(=O)CCCN)c(SCCN)c(NC(=O)c2cccc(C(=O)Nc3cc(C(C)(C)C)cc(NC(=O)CCCN)c3SCCN)c2)c1`, for which the IC50 was above 50 µM in test [1] and above 100 µM in test [2].

On to `CC(C)(C)c1cc(NC(=O)c2cccc(C(=O)Nc3cc(C(C)(C)C)cc(NC(=O)[C@H](N)Cc4cccnc4)c3SCCN)c2)c(SCCN)c(NC(=O)[C@H](N)Cc2cccnc2)c1`, for which the results for the IC50 in test [1] and in test [2] were above 50 µM and above 100 µM, respectively.

`CC(C)(C)c1ccc(SCCN)c(NC(=O)c2cc(C(=O)Nc3cc(C(C)(C)C)ccc3SCCN)c(OCCN)cc2OCCN)c1`: the IC50 in test [1] is above 50 µM; in test [2] it was above 100 µM.
